“Also recorded” adds a separate entry of the source.
Legend:
7 dpf zebrafish larvae = assay: zebrafish strobe light response; type: in vivo, Danio rerio; conditions: for switch of strobe light response from freezing to escape behavior (in words): dose curves, freezing index, 7 dpf larvae, 1 hr incubation
How it was run: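 7 dpf larvae (EkkWill; TuAB sigmar1 frameshift mutants vs WT siblings) raised in 10 mM HEPES-E3 at 28 °C, 10 per well. Compound added at 1:100 from stock, 1 hr at 28 °C in ambient light; genetic tests included 10 μM scopolamine. Infrared video across alternating 1-min dark/strobe periods. Freezing index = third-quartile motion, strobe minus dark. 12 wells/dose; switching concentration taken from the dose-curve zero intercept.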

sigma-1 receptor = sigma-1 receptor (Cavia porcellus, UniProt Q60492); assay: sigma-1 radioligand competition binding assay; parameters: species or system rodent
Chain of sigma-1 receptor (Q60492 whole entry): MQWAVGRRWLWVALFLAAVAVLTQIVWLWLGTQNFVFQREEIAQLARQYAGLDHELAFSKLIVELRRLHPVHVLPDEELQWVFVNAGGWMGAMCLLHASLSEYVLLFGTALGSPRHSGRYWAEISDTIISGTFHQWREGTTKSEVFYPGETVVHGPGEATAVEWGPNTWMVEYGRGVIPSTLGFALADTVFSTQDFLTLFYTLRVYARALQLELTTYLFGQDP

SMILES	switch of strobe light response from freezing to escape behavior (in words) (7 dpf zebrafish larvae)	other results
COc1ccccc1N1CCN(CC(O)COc2cccc3ccccc23)CC1 (centres unmarked) [naftopidil]	–	switch from freezing to escape at 5 μM (7 dpf zebrafish larvae; 5 μM): just barely switched the zebrafish response from freezing to escape; immobilization of larvae at 10 μM (7 dpf zebrafish larvae; 10 μM, presumably due to toxicity): completely immobilized the larvae
CC(N)Cc1ccccc1 (centres unmarked) [amphetamine]	did not cause strobe-induced	–
COC(=O)[C@H]1[C@@H](OC(=O)c2ccccc2)C[C@@H]2CC[C@H]1N2C [cocaine]	did not cause strobe-induced	–
COC(=O)C(c1ccccc1)C1CCCCN1 (centres unmarked) [methylphenidate]	did not cause strobe-induced	–
Cc1cccc(NC(=O)CCN2CCNCC2)c1 [Compound 27, 3-(piperazin-1-yl)-N-(m-tolyl)propanamide]	no effect; also recorded: ineffective at modulating behavior	sigma-1 binding (in words) (sigma-1 receptor): lost its binding potency at sigma-1
CN1CCC[C@H]1c1cccnc1 [nicotine]	did not cause strobe-induced	–
